Yeast life ext = compounds extending yeast replicative lifespan, primary screen, S. cerevisiae, OD615; S. cerevisiae growth with nicotinamide; deaD strain in restrictive glucose medium; inhibition of the nicotinamide effect, % at 10 µM; 0.68% of 130,000 active; AID 775, 2007;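 active means inhibition above a set limit, placed 3 SD over the median of all compounds, cut at about 26% in these data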
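Test system – modified budding yeast, DeaD strain · Compound – single dose 10 µM compound, 0.25% DMSO · Times – culture preincubation 4 h, compound exposure 48 h, both 30 °C · Detection – optical density (absorbance) at 615 nm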
Phagocyt inh = inhibitors of macrophage phagocytosis, primary screen, imaging, J774A.1 cells, IgG beads | J774A.1 macrophage IgG-bead phagocytosis | inhibition, % at 5 µM | 0.07% of 110,000 active | AID 1029, 2008;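 active means inhibition above the mean of the plate negative controls plus 5 SD, cut at about 13% in these data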;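 further: phagocytic index as fraction of beads internalized from green versus red external bead signal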
RAM inhibit = inhibitors of the yeast RAM network, primary screen, dse1pr::URA3 reporter, 5-FOA selection; 1.8% of 190,000 active; AID 868, 2007; inhibition, % at 50 µM; S. cerevisiae dse1pr::URA3 reporter, 5-FOA growth OD615, 2 d; analog-sensitive cbk1-as2 kinase mutant strain;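 active means inhibition above a set limit, 3 SD over mean compound inhibition, cut at about 8.4% in these data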;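 further: inhibition rescues growth on 5-FOA so higher OD means more RAM inhibition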
BB579 growth dn = growth inhibitors of yeast BB579 in restrictive medium, primary screen, yeast lifespan-shortening project, S. cerevisiae | 0.51% of 140,000 active | OD615, 48 h | inhibition, % at 10 µM;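 active means inhibition above a set limit, 3 SD over the mean compound inhibition, cut at about 44% in these data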
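Test system: Saccharomyces cerevisiae DeaD strain BB579, replicative lifespan model yeast | Buffer or medium: Restrictive CSMM-D medium | Doses: One dose, 10 µM compound with 0.25% DMSO | Incubation: 48 h exposure, 30 °C | Detection: Culture absorbance at 615 nm | Control set: Amphotericin B at 10 µg/mL as positive control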
Each line names hits and unclear results; the compound was inactive in the other large screens; [ ] = dose if it differs, or a comment. A selection: hits, their analogues and other compounds. The true share with any hit is near 2.7%.

CCN(CC)c1ccc(/C=C(\C#N)C(=O)c2ccc(Br)cc2)cc1	RAM inhibit 9.2
CCCC(=Nc1ccccc1)C1=C(O)C(C(=O)OC)C(C)(C)CC1=O (configuration not stated)	none (no result: Phagocyt inh)
COC(=O)c1cccc(NC(=S)Nc2cccc(Cl)c2C)c1	none
Cc1ccc(N2CC(C(=O)Nc3c(C)n(C)n(-c4ccccc4)c3=O)CC2=O)cc1 (configuration not stated)	none (no result: Yeast life ext, Phagocyt inh, BB579 growth dn)
COc1cc(/C=C2/C(=O)ON=C2c2ccccc2)ccc1O	BB579 growth dn 86
CCOC(=O)/C(=N\Nc1ccccc1)S(=O)(=O)c1ccccc1	none
Cc1cccc(/C=C/C(=O)c2cc(Br)ccc(=O)c2O)c1	BB579 growth dn 94.8
COC(=O)c1ccccc1NC(=O)c1ccc(COc2ccc(C)c(C)c2)o1	RAM inhibit 10.2 (no result: Phagocyt inh)
COC(=O)c1ccccc1NC(=O)c1ccc(Cn2cc(Cl)cn2)o1	none
CCn1nc(C)c(Br)c1Nc1ccc(Br)cc1	none (no result: Yeast life ext, Phagocyt inh, BB579 growth dn)
FC(F)(F)c1cc(-c2ccco2)nc(-n2nc(C(F)(F)F)cc2C2CC2)n1	RAM inhibit 9.1
Cc1ccc(NC(=O)CCCSc2ccccc2)cc1S(=O)(=O)N1CCOCC1	RAM inhibit 8.9 (no result: Yeast life ext, Phagocyt inh, BB579 growth dn)
CN(Cc1ccc(Cl)s1)C(=O)CCl	none (no result: Yeast life ext, Phagocyt inh, BB579 growth dn)
CC(=O)CC(c1ccc([N+](=O)[O-])cc1)c1c(O)c2ccccc2oc1=O (configuration not stated)	none
O=C(Nc1cccc(C(F)(F)F)c1)N1CCC(c2nc(-c3ccc(F)cc3)no2)CC1	RAM inhibit 10.0
O=S(=O)(/C=C/c1ccccc1)NC1CCCCCCC1	Yeast life ext 27 (no result: Phagocyt inh)
Cc1cccc(-c2noc(CN(C(=O)/C=C/c3ccccc3Cl)C(C)C)n2)c1	RAM inhibit 11.3
Cc1ccc(-c2nc(NCc3ccc(F)cc3)n(S(C)(=O)=O)n2)cc1	none (no result: Yeast life ext, Phagocyt inh, BB579 growth dn)
Cn1c(=O)c(=O)n(C)c2cc(S(=O)(=O)N3CCN(Cc4ccccc4)CC3)ccc21	Yeast life ext 87.9
Cc1ccc(/C(N)=N/OC(=O)c2ccc(C)cc2Cl)cc1	BB579 growth dn 57.7
CCOc1nc(-c2ccccc2)ccc1-c1noc(-c2cccs2)n1	RAM inhibit 10.5 (no result: Phagocyt inh)
CC1CCCC2(C1)NC(=S)N(c1ccccc1)N2 (configuration not stated)	BB579 growth dn 87.1 (no result: Phagocyt inh)
N/C(=N\OC(=O)c1ccc(Cl)cc1Cl)c1ccc(Cl)cc1	none (no result: Phagocyt inh)
CC(=NCCN1CCN(C(C)=C2C(=O)c3ccccc3C2=O)CC1)C1=C(O)CC(C)(C)CC1=O	Yeast life ext 30.8
COc1ccccc1NS(=O)(=O)c1ccc(Cl)c(NC(=O)c2sc3cc(Cl)ccc3c2Cl)c1	RAM inhibit 9.0 (no result: Yeast life ext, Phagocyt inh, BB579 growth dn)
COc1ccc(NS(=O)(=O)c2ccc(N3CCOCC3)c(NC(=O)c3ccc(OC)cc3)c2)cc1	RAM inhibit 8.6
CC(=O)N1C(C)(C)CC(=NOS(=O)(=O)c2ccccc2)CC1(C)C	none (no result: Yeast life ext, Phagocyt inh, BB579 growth dn)
N#Cc1cc2cc3c(cc2nc1NCCNC(=S)NCCCN1CCOCC1)OCO3	none (no result: Yeast life ext, Phagocyt inh, BB579 growth dn)
O=C(NCC1CCCO1)c1c(O)c2ccccc2[nH]c1=O (configuration not stated)	Yeast life ext 56.7
CCCCC(=Nc1ccc(N)cc1)C1=C(O)C(C(=O)OC)C(C)(C)CC1=O (configuration not stated)	Yeast life ext 72.3
Cc1ccccc1-c1nsc(SCC(=O)Nc2ccc3c(c2)OCO3)n1	RAM inhibit 9.4
CCNC(=S)N/N=C(\C)c1cccc([N+](=O)[O-])c1	none
CN1C(=O)C(c2nnc(Nc3cccc4ccccc34)s2)C2CC1(C)Oc1ccccc12 (configuration not stated)	RAM inhibit 9.0
CCC(C)NC(=O)CSc1nnc(-c2ccc(Cl)cc2)n1N (configuration not stated)	none (no result: Yeast life ext, Phagocyt inh, BB579 growth dn)
S=C(Cc1cccnc1)N1CCOCC1	none
NC(=O)CNC(=O)[C@@H]1CC2(CC(c3ccc(Cl)cc3)=NO2)CN1C(=O)c1ccccc1 (some centres not stated)	none (no result: Phagocyt inh)
CC(C)=C1C(=O)NN(c2cccc(Cl)c2)C1=O	none
CCOC(=O)/C(=N/Nc1ccccc1)Sc1nnc(CCc2ccccc2)n1-c1ccccc1	none
O=C(Nc1ccccc1)N1CCCC(c2nc(-c3ccc(F)cc3)no2)C1 (configuration not stated)	none
O=C(Cc1cccc2ccccc12)Nc1ccc(OC(F)F)c(Cl)c1	none
CCOC(=O)c1c(NC(=O)CSc2nc3ccccc3o2)sc(C(C)=O)c1C	RAM inhibit 9.2
O=S(=O)(Cc1ccccc1)NCc1cccnc1	BB579 growth dn 45
Cc1ccc(CC2CC(=O)N(c3nc4ccccc4n3C)C2=O)cc1 (configuration not stated)	none
COc1cc(OC)cc(-c2nc3ccccc3c(=O)n2OC(=O)c2ccc(Br)cc2)c1	Yeast life ext 71.0
NS(=O)(=O)c1ccc(CNC(=S)Nc2ccc(Cl)c(Cl)c2)cc1	none (no result: Yeast life ext, Phagocyt inh, BB579 growth dn)
CCN(c1ccccc1)S(=O)(=O)c1ccc(Cl)nc1	none (no result: Yeast life ext, Phagocyt inh, BB579 growth dn)
CC(=O)c1c(OC(=O)c2ccccc2)c2ccccc2n1C	RAM inhibit 8.4 (no result: Phagocyt inh)
Cn1c(CCc2nc3ccccc3[nH]2)nnc1SCC#N	none (no result: Yeast life ext, Phagocyt inh, BB579 growth dn)
O=C1C(C2=C(O)c3ccccc3C2=O)=Nc2ccccc21	Yeast life ext 44.6 (no result: Phagocyt inh)
COc1ccc2c(=O)c3c(=O)n(Cc4ccco4)c(-c4ccco4)nc3oc2c1	Yeast life ext 74.5
COc1ccc(C2(C(=O)O)CCCC2)cc1	Yeast life ext 34.7
COc1cccc(N(C(=O)Cn2nnc(-c3ccc(C)cc3)n2)C(C(=O)NC(C)(C)C)c2c[nH]c3ccccc23)c1 (configuration not stated)	Yeast life ext 45.2 (no result: Phagocyt inh)
O=c1cccc2n1Cc1cc3ccccc3nc1-2	BB579 growth dn 46.0 (no result: Phagocyt inh)
CCOC(=O)COc1c(/C=N\O)cc(Cl)cc1OC	none (no result: Yeast life ext, Phagocyt inh, BB579 growth dn)
Cc1ccc2c(CC(=O)Nc3nc(C)cs3)coc2c1	none
CCOC(=O)CSC(=S)NC(=O)c1ccc(OC)cc1	Yeast life ext 39.8
N#CC1=C(N)N2C(=C(C#N)C1c1cccc(Br)c1)Nc1ccccc12 (configuration not stated)	RAM inhibit 8.9
Cn1nc(-c2ccc(N3CCN(CCO)CC3)c([N+](=O)[O-])c2)c2ccccc2c1=O	none (no result: Yeast life ext, Phagocyt inh, BB579 growth dn)
CCOC(=O)c1c(NCC2CCCO2)c2ccccc2[nH]c1=O (configuration not stated)	none
CCN(CC)S(=O)(=O)c1ccc(C(=O)NCCSc2c[nH]c3ccccc23)cc1	RAM inhibit 8.7 (no result: Phagocyt inh)
CCOC(=O)c1cc(-c2ccccc2)sc1NC(=O)CC(C)C	none
Cn1c(N)c(C(=O)COC(=O)c2ccc3c(c2)C(=O)N(c2ccc(Cl)cc2)C3=O)c(=O)n(C)c1=O	none (no result: Yeast life ext, Phagocyt inh, BB579 growth dn)
O=C(Nc1ccccc1-c1nc2ccccc2[nH]1)c1ccc(S(=O)(=O)N2CCCCC2)cc1	Yeast life ext 42.0 (no result: Phagocyt inh)
Cc1nc2c3cc(Cl)ccc3n(CCN3CCCCC3)c2s1	none
CS(=O)(=O)c1nc(-c2ccco2)cc(C(F)(F)F)n1	Yeast life ext 89

Assay outcomes: PubChem BioAssay, several laboratories
